TPT1 inh: C. albicans TPT1 enzyme inhibition. recombinant caTPT1, FP RNA substrate dephosphorylation. inhibition, % at 5 µM. actives 0.81% (n = 300,000). AID 1962;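 active = inhibition above the mean of all tested compounds plus 3 SD, set per screening campaign, cut at about 24% in these data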;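 also: plate controls were DMSO alone for no effect and ferristatin control at 100 nM for full effect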
IDE cell activ: IDE (human) activation, cell-based | HEK cells, FAbeta-B cleavage, fluorescence polarization; 0% vehicle, 100% cell-free pure enzyme wells | P14735 | actives 0.073% (n = 340,000) | activation, % at 5.96 µM;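 active = activation above the mean of all tested compounds plus 3 SD, set per screening campaign, cut at about 17% in these data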
IDE inh: inhibits human insulin-degrading enzyme in HEK cells; FAbetaB cleavage, fluorescence polarization; AID 434962; P14735; inhibition, % at 5.59 µM; actives 0.41% (n = 320,000);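 active = percent inhibition above the average of all tested compounds plus 3 SD, set per screening campaign, cut at about 16% in these data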;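 also: IDE supplied by intact live HEK cells; FP after avidin binding of uncleaved biotin substrate so inhibition keeps polarization high; 0% = DMSO wells and 100% = 60 µM reference IDE inhibitor Ii1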
CSN deneddyl inh: CSN deneddylation inhibition; Q92905; Purified CSN, SCF-Nedd8-OG deneddylation, fluorescence polarization; inhibition, % at 12.5 µM; actives 0.38% (n = 360,000); AID 651999;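 active = pattern-corrected inhibition above about 35%, with an unprinted fluorescence ratio check between 0.5 and 1.5, limit read from the data, passing the limit was not always enough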;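 also: 0% = enzyme with substrate and 100% = substrate without enzyme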
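Assay system: purified human Csn5 enzyme expressed in HEK293T cells; Input: 0.24 nM Csn5 enzyme, final concentration; Reagent: 10 nM SCFSkp2-Nedd8OG; Compound dosing: 12.5 µM single point; Times: reaction 90 min, room temperature; Technique: fluorescence polarization readout.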
HNF4A DNA FP: change in binding of human HNF4 alpha to DNA; actives 0.3% (n = 360,000); activity change, % at 10 µM; AID 1224865; HNF4a-FITC DNA binding, fluorescence polarization, 1 h; in the data active = activity change above about 30%, passing the limit was not always enough
Rpn11 block: Rpn11 (human) deubiquitinase inhibition | O00487 | human 26S proteasome, Ub4-pepOG fluorescence polarization; 20S core pre-blocked with epoxomicin | calls only at 20 µM | actives 0.59% (n = 360,000) | AID 588493;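 active = inhibition at 20 µM, scaled to each plate's controls, above about 33%, limit read from the data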
Rpn11 confirm: Rpn11 inhibition confirmation, single concentration | shares compounds with Rpn11 block | purified human 26S proteasome, Ub4-pepOG fluorescence polarization; proteasome pretreated with epoxomicin | inhibition, % at 20 µM | actives 29% (n = 1,900)
MMP-2 inh: counter-screen for RPN11 inhibitors: inhibition of human MMP-2; shares compounds with Rpn11 block; recombinant MMP-2, FRET peptide cleavage fluorescence; inhibition, % at 20 µM; actives 4% (n = 1,900); AID 602330;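 also: human MMP-2 activated beforehand with APMA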
Thrombin inh: counter-screen for RPN11 inhibitors: inhibition of bovine thrombin; shares compounds with Rpn11 block; bovine thrombin cleavage of Ub4-pepOG, fluorescence polarization; inhibition, % at 20 µM; actives 13% (n = 1,900);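 active = mean inhibition at least 40% at 20 µM, or signal 3 deviations below plate average, so some actives read negative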;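 also: plate controls were thrombin with DMSO for no effect and buffer wells lacking thrombin for full effect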
Target sequence (P00735 whole entry, looked up): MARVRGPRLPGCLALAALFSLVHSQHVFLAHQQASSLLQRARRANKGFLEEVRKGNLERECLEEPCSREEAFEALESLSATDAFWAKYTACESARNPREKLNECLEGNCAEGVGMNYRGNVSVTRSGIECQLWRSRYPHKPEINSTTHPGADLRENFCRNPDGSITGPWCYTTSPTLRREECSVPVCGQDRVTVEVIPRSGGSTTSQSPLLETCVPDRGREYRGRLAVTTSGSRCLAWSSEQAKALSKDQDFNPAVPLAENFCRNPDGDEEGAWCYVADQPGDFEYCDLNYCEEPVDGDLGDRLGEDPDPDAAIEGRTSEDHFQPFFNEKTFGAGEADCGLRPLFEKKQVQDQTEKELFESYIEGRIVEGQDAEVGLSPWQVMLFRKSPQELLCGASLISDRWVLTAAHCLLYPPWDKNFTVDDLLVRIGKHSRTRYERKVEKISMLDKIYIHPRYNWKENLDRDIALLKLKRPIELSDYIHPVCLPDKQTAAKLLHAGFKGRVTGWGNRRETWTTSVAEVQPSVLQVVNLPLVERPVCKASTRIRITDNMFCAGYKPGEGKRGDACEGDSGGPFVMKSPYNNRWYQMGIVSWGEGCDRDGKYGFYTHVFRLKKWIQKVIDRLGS
* hit, by the source's call; i = inactive; . = no result given; + = active, no number. Only some compounds are listed: those with a hit (about 1.7% of all), similar ones and a draw of the others. Rule as the data show it, unless noted: active = inhibition above about 40%; inactive = the rest.

SMILES	TPT1 inh	IDE cell activ	IDE inh	CSN deneddyl inh	HNF4A DNA FP	Rpn11 block	Rpn11 confirm	MMP-2 inh	Thrombin inh
CC1(C)Cc2c(sc3ncn(N)c(=N)c23)CO1	-2	5	4	-3	-1	i	.	.	.
COC(=O)c1cc(Br)c(=O)n(CCc2ccc(F)cc2)c1	1	1	-3	2	1	+	-16	-20	-16
COc1ccc(OCCNC(=O)c2ccc(C)cc2)cc1	-1	1	0	3	-1	+	-16	3	-26
CCN(CC)c1ccc2cc(-c3nnc(-c4ccncc4)o3)c(=O)oc2c1	.	-146	.	-74	-84	.	.	.	.
O=C1/C(=C/c2cccnc2)SC(=S)N1Nc1ccccc1	-4	.	10	1	-4	i	.	.	.
O=C(Nc1ccccn1)c1cccnc1	-6	6	3	0	-1	i	.	.	.
Cc1ccc(Cc2c(-c3cccc(Br)c3)nc3ccc(Cl)cn23)cc1	.	.	.	6	12	+	15	24	-1
CCCC12CN(C(=O)c3ccc([N+](=O)[O-])cc3)CC(C)(CN(C(=O)c3ccc([N+](=O)[O-])cc3)C1)C2=O	-1	.	1	0	0	i	.	.	.
CCC(OC(=O)c1ccco1)C(=O)NCc1ccco1 (configuration not stated)	4	5	-1	1	5	+	-5	-25	-2
CCOC(=O)c1cc2c(c(CSc3nc4ccccc4c(=O)n3Cc3ccco3)c1)OCOC2	3	-4	0	17	-11	+	12	4	1
NNC(=O)CSc1cccc2cccnc12	2	-1	-5	-6	-4	i	.	.	.
Cc1ccc(C(=O)OCC(=O)NC(=O)c2ccc(C(C)(C)C)cc2)c(O)c1	-4	4	-5	-4	0	i	.	.	.
CCc1ccc(OCC(=O)Nc2ccc(-c3nc4ccccc4o3)c(O)c2)cc1	1	0	-2	-1	12	+	-14	-21	-23
CC(=O)c1cccc(S(=O)(=O)N2CCN(c3nc4cc(C)cc(C)c4cc3C#N)CC2)c1	5	7	11	11	11	+	1	-21	-11
Cc1noc(NC(=O)c2cccc(C(F)(F)F)c2)c1Cl	0	-5	-11	1	-1	i	.	.	.
CCCCCCCCN1[C@@H](CC(=O)OCC)c2cc(F)ccc2S1(=O)=O	1	-3	2	-1	-3	i	.	.	.
Cc1ccc2nc(-c3ccc4c(c3)OCCO4)cc(C(=O)O)c2c1	0	13	3	2	-1	i	.	.	.
CCCCOc1ccc2c(c1)/C(=C(\C(Cl)=C(Cl)Cl)[N+](=O)[O-])N2	-42	1	-4	7	14	+	-48	36	-62
c1ccc2c(c1)nc1n2CCS1	-2	4	7	-4	-2	i	.	.	.
O=C1NC(=S)NC1=Cc1ccc2c(c1)CCC2	.	-8	.	3	39*	+	-13	29	-14
Cc1nc(-c2ccccc2)sc1C(=O)NN	3	-6	-1	-4	4	i	.	.	.
COc1ccc(C2/C(=C(/O)c3ccc(C)cc3)C(=O)C(=O)N2CC2CCCO2)cc1OC (configuration not stated)	0	6	-1	6	0	i	.	.	.
CC1CCN(CCC(=O)Nc2ccc3c(c2)OCCO3)CC1	0	.	-1	.	.	.	.	.	.
CC(C)(C)c1ccc(S(=O)(=O)NCc2ccc(C(=O)N3CCCC3)cc2)cc1	-5	-8	3	1	0	i	.	.	.
O=C(Nc1ccccc1)N1CCN(c2nc(-c3ccccc3)ns2)CC1	-2	-26	14	-1	0	i	.	.	.
SMILES	TPT1 inh	IDE cell activ	IDE inh	CSN deneddyl inh	HNF4A DNA FP	Rpn11 block	Rpn11 confirm	MMP-2 inh	Thrombin inh
COc1ccc(CCn2c(N)c(C(=O)NCc3ccco3)c3nc4ccccc4nc32)cc1	4	4	-3	11	9	+	-2	31	25
NS(=O)(=O)c1ccc(NC(=O)c2ccc(-c3ccccc3)cc2)cc1	.	.	.	34	-32	+	119*	13	18
CCn1nc(C(=O)Nc2cccc3ccccc23)c(Cl)c1Cl	5	6	-4	6	3	i	.	.	.
CCOC(=O)c1sc(N2C(=O)C(O)=C(C(=O)c3ccco3)C2c2cccc(Cl)c2)nc1C (configuration not stated)	8	0	3	2	4	+	15	39	5
COc1ccc(NC(=O)CCNS(=O)(=O)c2cc(Br)ccc2Br)cc1S(N)(=O)=O	-1	-1	0	-1	-1	i	.	.	.
CCOC(=O)CN1C(=O)S/C(=C/c2ccco2)C1=O	-4	4	0	4	0	i	.	.	.
COc1ccccc1N1CCN(C(=O)c2cccc(S(=O)(=O)NCc3cccnc3)c2)CC1	.	2	0	1	-3	i	.	.	.
COc1ccc(N2CCN(CC(O)COc3ccc4c(c3)CCC4)CC2)cc1 (configuration not stated)	1	1	4	3	6	+	-3	-3	-2
N#Cc1c(SCC(=O)Nc2nc3ccc(Br)cc3s2)sc2c(O)cc(=O)[nH]c12	8	-6	-2	29	-27	+	53*	29	-5
Cn1c(N)c(C(=O)COC(=O)c2cc(C3CC3)nc3ccccc23)c(=O)n(Cc2ccccc2)c1=O	16	-1	1	2	20	+	29	-15	6
COc1ccc(Cl)cc1NC(=O)CCCNC(=O)c1ccc(Cl)cc1	-5	4	-1	4	8	+	7	-1	3
COc1ccccc1-n1cc(C(=O)c2cc(Cl)ccc2O)cc(C#N)c1=O	13	1	13	4	7	+	17	-23	8
COc1ccc(/C=C2\CCCC3C2=NN(C(=O)CSc2ncn[nH]2)C3c2ccc(OC)cc2)cc1 (configuration not stated)	6	-4	-10	-1	-1	+	-16	-28	-14
